Results reported in ChEMBL document CHEMBL1795311, “Synthesis, antiproliferative activity, and mechanism of action of a series of 2-{[(2E)-3-phenylprop-2-enoyl]amino}benzamides” (Eur J Med Chem, 2011).
Blank lines part the entries; values can stand above or below the compound they belong to.

Tests used:
MDA-MB-231 = assay: Growth inhibition of human MDA-MB-231 cells after 48 hrs by SRB assay; assay type: functional; conditions: MDA-MB-231, 48 h
How it was run: (§1)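 NCI DTP panel cells grown in RPMI 1640 with 5% FBS and 2 mM L-glutamine, preincubated 24 h, then given five concentrations (10-fold or ½-log dilutions from DMSO stock) for 48 h at 37 °C. Cells fixed with TCA, stained with SRB, absorbance read at 515 nm, with time-zero plates as reference.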

UO-31 = assay: Growth inhibition of human UO31 cells after 48 hrs by SRB assay; assay type: functional; conditions: UO-31, 48 h
How it was run: (§2)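 Run by the NCI Developmental Therapeutics Program: cells in RPMI 1640 with 5% FBS and 2 mM L-glutamine, plated at 5000–40,000 cells/well and grown 24 h before dosing. Drug (DMSO stock) given at five concentrations for 48 h at 37 °C, 5% CO2. Adherent cells fixed with cold TCA, stained with 0.4% SRB and read at 515 nm. GI50, TGI and LC50 taken from the time-zero, control and treated absorbances.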

HOP-92 = assay: Growth inhibition of human HOP92 cells after 48 hrs by SRB assay; assay type: functional; conditions: HOP-92, 48 h; how it was run: as §1
U-251 = assay: Growth inhibition of human U251 cells after 48 hrs by SRB assay; assay type: functional; conditions: U-251, 48 h; how it was run: as §2
HT-29 = assay: Growth inhibition of human HT-29 cells after 48 hrs by SRB assay; assay type: functional; conditions: HT-29, 48 h; how it was run: as §1
OVCAR-3 = assay: Growth inhibition of human OVCAR3 cells after 48 hrs by SRB assay; assay type: functional; conditions: OVCAR-3, 48 h; how it was run: as §1
OVCAR-8 = assay: Growth inhibition of human OVCAR8 cells after 48 hrs by SRB assay; assay type: functional; conditions: OVCAR-8, 48 h; how it was run: as §1
K562 [1] = assay: Growth inhibition of human K562 cells after 48 hrs by trypan blue assay; assay type: functional, cell-based; conditions: K562, 48 h
SF-295 = assay: Growth inhibition of human SF295 cells after 48 hrs by SRB assay; assay type: functional; conditions: SF-295, 48 h; how it was run: as §1
NCI-H460 = assay: Growth inhibition of human NCI-H460 cells after 48 hrs by SRB assay; assay type: functional; conditions: NCI-H460, 48 h; how it was run: as §1
OVCAR-5 = assay: Growth inhibition of human OVCAR5 cells after 48 hrs by SRB assay; assay type: functional; conditions: OVCAR-5, 48 h; how it was run: as §1
HCT-15 = assay: Growth inhibition of human HCT15 cells after 48 hrs by SRB assay; assay type: functional; conditions: HCT-15, 48 h; how it was run: as §1
OVCAR-4 = assay: Growth inhibition of human OVCAR4 cells after 48 hrs by SRB assay; assay type: functional; conditions: OVCAR-4, 48 h; how it was run: as §1
Malme-3M = assay: Growth inhibition of human MALME-3M cells after 48 hrs by SRB assay; assay type: functional; how it was run: as §1
K562 [2] = assay: Antiproliferative activity against human K562 cells at 10 uM after 48 hrs by trypan blue assay; assay type: functional; conditions: K562, 48 h, read-out: GI
[3] = Growth inhibition of human Hs 578T cells after 48 hrs by SRB assay; assay type: functional; how it was run: as §1
SF-539 = assay: Growth inhibition of human SF539 cells after 48 hrs by SRB assay; assay type: functional; conditions: SF-539, 48 h; how it was run: as §1
RXF 393 = assay: Growth inhibition of human RXF393 cells after 48 hrs by SRB assay; assay type: functional; conditions: RXF 393, 48 h; how it was run: as §1
SN12C = assay: Growth inhibition of human SN12C cells after 48 hrs by SRB assay; assay type: functional; how it was run: as §2
ACHN = assay: Growth inhibition of human ACHN cells after 48 hrs by SRB assay; assay type: functional; how it was run: as §1
NCI-H226 = assay: Growth inhibition of human NCI-H226 cells after 48 hrs by SRB assay; assay type: functional; conditions: NCI-H226, 48 h; how it was run: as §1
UACC-62 = assay: Growth inhibition of human UACC62 cells after 48 hrs by SRB assay; assay type: functional; conditions: UACC-62, 48 h; how it was run: as §2
786-0 = assay: Growth inhibition of human 786-0 cells after 48 hrs by SRB assay; assay type: functional; conditions: 786-0, 48 h; how it was run: as §1
A549 = assay: Growth inhibition of human A549 cells after 48 hrs by SRB assay; assay type: functional; conditions: A549, 48 h; how it was run: as §1
SK-MEL-28 = assay: Growth inhibition of human SK-MEL-28 cells after 48 hrs by SRB assay; assay type: functional; conditions: SK-MEL-28, 48 h; how it was run: as §2
HCC 2998 = assay: Growth inhibition of human HCC2998 cells after 48 hrs by SRB assay; assay type: functional; conditions: HCC 2998, 48 h; how it was run: as §1
T47D = assay: Growth inhibition of human T47D cells after 48 hrs by SRB assay; assay type: functional; how it was run: as §2
MOLT-4 = assay: Growth inhibition of human MOLT4 cells after 48 hrs by SRB assay; assay type: functional; conditions: MOLT-4, 48 h; how it was run: as §1
UACC-257 = assay: Growth inhibition of human UACC257 cells after 48 hrs by SRB assay; assay type: functional; conditions: UACC-257, 48 h; how it was run: as §2
LOX IMVI = assay: Growth inhibition of human LOXIMVI cells after 48 hrs by SRB assay; assay type: functional; how it was run: as §1
SNB-75 = assay: Growth inhibition of human SNB75 cells after 48 hrs by SRB assay; assay type: functional; conditions: SNB-75, 48 h; how it was run: as §2
IGROV-1 = assay: Growth inhibition of human IGROV1 cells after 48 hrs by SRB assay; assay type: functional; conditions: IGROV-1, 48 h; how it was run: as §1
NCI-H522 = assay: Growth inhibition of human NCI-H522 cells after 48 hrs by SRB assay; assay type: functional; conditions: NCI-H522, 48 h; how it was run: as §1
PC-3 = assay: Growth inhibition of human PC3 cells after 48 hrs by SRB assay; assay type: functional; conditions: PC-3, 48 h; how it was run: as §1
COLO 205 = assay: Growth inhibition of human COLO205 cells after 48 hrs by SRB assay; assay type: functional; conditions: COLO 205, 48 h; how it was run: as §1
SW-620 = assay: Growth inhibition of human SW620 cells after 48 hrs by SRB assay; assay type: functional; conditions: SW-620, 48 h; how it was run: as §2
KM12 = assay: Growth inhibition of human KM12 cells after 48 hrs by SRB assay; assay type: functional; conditions: KM12, 48 h; how it was run: as §1
CCRF-CEM = assay: Growth inhibition of human CCRF-CEM cells after 48 hrs by SRB assay; assay type: functional; how it was run: as §1
TK-10 = assay: Growth inhibition of human TK10 cells after 48 hrs by SRB assay; assay type: functional; conditions: TK-10, 48 h; how it was run: as §2
HCT-116 = assay: Growth inhibition of human HCT116 cells after 48 hrs by SRB assay; assay type: functional; conditions: HCT-116, 48 h; how it was run: as §1
SK-MEL-5 = assay: Growth inhibition of human SK-MEL-5 cells after 48 hrs by SRB assay; assay type: functional; conditions: SK-MEL-5, 48 h; how it was run: as §2
MCF7 = assay: Growth inhibition of human MCF7 cells after 48 hrs by SRB assay; assay type: functional; conditions: MCF7, 48 h; how it was run: as §1
SK-OV-3 = assay: Growth inhibition of human SKOV3 cells after 48 hrs by SRB assay; assay type: functional; conditions: SK-OV-3, 48 h; how it was run: as §2
K562 [4] = assay: Growth inhibition of human K562 cells after 48 hrs by SRB assay; assay type: functional; conditions: K562, 48 h; how it was run: as §1
DU-145 = assay: Growth inhibition of human DU145 cells after 48 hrs by SRB assay; assay type: functional; conditions: DU-145, 48 h; how it was run: as §1
CAKI-1 = assay: Growth inhibition of human Caki1 cells after 48 hrs by SRB assay; assay type: functional; conditions: CAKI-1, 48 h; how it was run: as §1

GI50 (MDA-MB-231): 2.48 µM
GI50 (U-251): 2.14 µM
GI50 (HT-29): 1.94 µM
GI50 (OVCAR-3): 1.3 µM
GI50 (OVCAR-8): 3.89 µM
IC50 (K562 [1]): 2.5 µM
GI50 (NCI-H460): 1.76 µM
GI50 (OVCAR-5): 2.74 µM
GI50 (HCT-15): 2.13 µM
GI50 (OVCAR-4): 2.77 µM
GI50 (ACHN): 4.75 µM
GI50 (NCI-H226): 3 µM
GI50 (786-0): 2.32 µM
GI50 (A549): 3.77 µM
GI50 (SK-MEL-28): 2.88 µM
GI50 (HCC 2998): 0.487 µM
GI50 (T47D): 3.36 µM
GI50 (MOLT-4): 3.95 µM
GI50 (NCI-H522): 2.08 µM
GI50 (PC-3): 3.15 µM
GI50 (COLO 205): 1.68 µM
GI50 (SW-620): 1.99 µM
GI50 (CCRF-CEM): 2.96 µM
GI50 (HCT-116): 1.98 µM
GI50 (SK-MEL-5): 0.373 µM
GI50 (MCF7): 1.74 µM
GI50 (SK-OV-3): 2.3 µM
GI50 (K562 [4]): 0.845 µM
GI50 (DU-145): 2.16 µM
SMILES: NC(=O)c1cc(Cl)ccc1NC(=O)/C=C/c1ccccc1
GI50 (UO-31): 3.57 µM
GI50 (HOP-92): 2.87 µM
GI50 (SF-295): 1.4 µM
GI50 (Malme-3M): 2.68 µM
inhibition of growth at 10 µM (K562 [2]): 64%
GI50 [3]: 2.04 µM
GI50 (SF-539): 2.05 µM
GI50 (RXF 393): 1.71 µM
GI50 (SN12C): 3.96 µM
GI50 (UACC-62): 2.52 µM
GI50 (UACC-257): 15.1 µM
GI50 (LOX IMVI): 4.33 µM
GI50 (SNB-75): 1.84 µM
GI50 (IGROV-1): 3.29 µM
GI50 (KM12): 1.69 µM
GI50 (TK-10): 5.51 µM
GI50 (CAKI-1): 0.263 µM

GI50 (MDA-MB-231): 0.596 µM
GI50 (U-251): 0.501 µM
GI50 (HT-29): 0.367 µM
GI50 (OVCAR-3): 0.353 µM
GI50 (OVCAR-8): 1.06 µM
IC50 (K562 [1]): 0.57 µM
GI50 (NCI-H460): 0.453 µM
GI50 (OVCAR-5): 3.52 µM
GI50 (HCT-15): 0.586 µM
GI50 (OVCAR-4): 1.84 µM
GI50 (ACHN): 3.7 µM
GI50 (NCI-H226): 1.09 µM
GI50 (786-0): 1.43 µM
GI50 (A549): 2.65 µM
GI50 (SK-MEL-28): 2.51 µM
GI50 (HCC 2998): 1.25 µM
GI50 (T47D): 0.857 µM
GI50 (MOLT-4): 0.202 µM
GI50 (NCI-H522): 0.303 µM
GI50 (PC-3): 0.628 µM
GI50 (COLO 205): 0.343 µM
GI50 (SW-620): 0.541 µM
GI50 (CCRF-CEM): 0.341 µM
GI50 (HCT-116): 0.43 µM
GI50 (SK-MEL-5): 0.383 µM
GI50 (MCF7): 0.45 µM
GI50 (SK-OV-3): 0.744 µM
GI50 (K562 [4]): 0.92 µM
GI50 (DU-145): 0.477 µM
SMILES: NC(=O)c1cc(I)ccc1NC(=O)/C=C/c1ccccc1
GI50 (UO-31): 3.53 µM
GI50 (HOP-92): 21.2 µM
GI50 (SF-295): 0.35 µM
GI50 (Malme-3M): 1.6 µM
inhibition of growth at 10 µM (K562 [2]): 74.5%
GI50 [3]: 0.375 µM
GI50 (SF-539): 0.445 µM
GI50 (RXF 393): 3.02 µM
GI50 (SN12C): 0.635 µM
GI50 (UACC-62): 0.632 µM
GI50 (UACC-257): 14.3 µM
GI50 (LOX IMVI): 3.75 µM
GI50 (SNB-75): 0.245 µM
GI50 (IGROV-1): 0.917 µM
GI50 (KM12): 0.499 µM
GI50 (TK-10): 3.15 µM
GI50 (CAKI-1): 0.648 µM
